Consider 3 compounds from ChEMBL document CHEMBL1129750, “Bicyclic N-hydroxyurea inhibitors of 5-lipoxygenase: pharmacodynamic, pharmacokinetic, and in vitro metabolic studies characterizing N-hydroxy-N-(2,3-dihydro-6-(phenylmethoxy)-3-benzofuranyl)urea” (J Med Chem, 1996).

The target in series [1] is T1, Polyunsaturated fatty acid 5-lipoxygenase (Rattus norvegicus, UniProt P12527).
T1 sequence (P12527 whole entry): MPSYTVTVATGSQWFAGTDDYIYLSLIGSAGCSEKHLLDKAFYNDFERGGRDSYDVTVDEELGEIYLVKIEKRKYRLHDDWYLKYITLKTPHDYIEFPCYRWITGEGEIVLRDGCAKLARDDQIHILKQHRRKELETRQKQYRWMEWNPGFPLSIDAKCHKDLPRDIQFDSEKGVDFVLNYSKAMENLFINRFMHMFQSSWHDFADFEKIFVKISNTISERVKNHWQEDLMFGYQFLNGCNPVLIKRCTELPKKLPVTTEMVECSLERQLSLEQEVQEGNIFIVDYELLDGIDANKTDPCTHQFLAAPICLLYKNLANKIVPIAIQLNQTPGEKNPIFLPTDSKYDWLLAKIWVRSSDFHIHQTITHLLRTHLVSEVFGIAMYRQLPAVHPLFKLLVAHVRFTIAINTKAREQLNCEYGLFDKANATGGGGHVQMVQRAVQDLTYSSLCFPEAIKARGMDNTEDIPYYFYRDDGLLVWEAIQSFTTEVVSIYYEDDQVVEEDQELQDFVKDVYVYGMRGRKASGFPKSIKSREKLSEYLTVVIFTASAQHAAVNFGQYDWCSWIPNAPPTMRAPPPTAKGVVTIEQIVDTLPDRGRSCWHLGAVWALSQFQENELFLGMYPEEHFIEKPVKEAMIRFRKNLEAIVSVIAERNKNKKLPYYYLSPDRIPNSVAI
The series can be described thus: Inhibitory activity against rat 5-lipoxygenase by using continuous oxygen consumption assay. The method, boiled down: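 Semipurified cytosolic 5-LO from rat basophilic leukemia (RBL-1) cells; continuous oxygen-electrode assay of oxygen consumption; IC50.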

For series [2], the species on record is Mus musculus. The series can be described thus: Compound was tested to inhibit Leukotriene formation in A-23187-stimulated mouse whole blood using […] ex vivo. The conditions noted are these: Mus musculus, Blood; read-out: ED50. Type of series: functional.
Series [3] is filed under the species Mus musculus. The series is described as follows: Percentage inhibition of LTB4 formation after 6 hr in mouse. Type of series: functional.
Series [4] has as its system Mus musculus. The series is described as follows: Maximum inhibition of LTB4 formation at dose 15 mg/kg in mouse. Format: functional.
For series [5], the system named is Mus musculus. The series is described as follows: Compound was tested to inhibit Leukotriene formation in mouse sensitized with 1BD8 cells after 7 hr of compound administration, activity expressed as percent of control. Type of series: functional. Also noted: concentration or dose not given beside the values.
Series [6] concerns the target T2, Polyunsaturated fatty acid 5-lipoxygenase (Mus musculus) (UniProt P48999).
T2 sequence (whole entry): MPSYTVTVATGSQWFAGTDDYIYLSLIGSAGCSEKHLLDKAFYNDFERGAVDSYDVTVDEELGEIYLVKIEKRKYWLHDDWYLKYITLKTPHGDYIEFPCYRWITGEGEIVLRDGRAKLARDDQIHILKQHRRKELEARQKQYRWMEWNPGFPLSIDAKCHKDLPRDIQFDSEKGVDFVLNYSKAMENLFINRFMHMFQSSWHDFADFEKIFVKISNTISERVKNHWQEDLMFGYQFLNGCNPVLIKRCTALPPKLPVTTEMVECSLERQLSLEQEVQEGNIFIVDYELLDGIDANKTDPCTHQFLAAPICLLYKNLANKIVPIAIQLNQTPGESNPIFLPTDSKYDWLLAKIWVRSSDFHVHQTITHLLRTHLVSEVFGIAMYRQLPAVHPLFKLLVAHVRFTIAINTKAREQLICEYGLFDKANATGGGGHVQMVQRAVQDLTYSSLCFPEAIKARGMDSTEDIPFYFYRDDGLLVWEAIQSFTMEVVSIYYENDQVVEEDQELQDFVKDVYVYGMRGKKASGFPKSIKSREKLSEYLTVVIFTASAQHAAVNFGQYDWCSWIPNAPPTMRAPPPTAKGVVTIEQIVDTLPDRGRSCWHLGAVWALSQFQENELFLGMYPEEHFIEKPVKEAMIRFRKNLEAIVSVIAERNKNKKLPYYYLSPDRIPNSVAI
The series is described as follows: Inhibition of leukotriene formation in A-23187-stimulated mouse whole blood using […] ex vivo, activity expressed as percent of control. Type of series: functional, tissue-based. Also noted: scale not given: the % may be the effect or the level left.

Series [7] is filed under the species Mus musculus. The series is described as follows: Glucuronidation rates in mouse liver microsomes. Format: functional. The method, boiled down:
(§1)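 Liver microsomes (fresh male CD-1 mouse >10 weeks, or frozen human donor) at 0.25–1.0 mg/mL protein. Incubated with 2.5 mM substrate, 15 mM [14C]UDP-glucuronic acid, 10 mM MgCl2 and 2% BSA in 100 mM sodium phosphate pH 7.4, at 37 °C for 1–4 h. Stopped with 20% acetonitrile; glucuronide quantified by HPLC. Mean of duplicates.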
For orientation: Microsomes from liver hold many membrane-bound enzymes, among them those of drug oxidation.

The subject of series [8] is Mus musculus. The series can be described thus: Maximum inhibition of LTB4 at dose 2 mg/kg in mouse. Format: functional.
Series [9] concerns Mus musculus. The series is described as follows: Percentage inhibition of LTB4 after 6 hr at dose 2 mg/kg in mouse. Type of series: functional.
Another series is filed under the species Homo sapiens. The series can be described thus: Glucuronidation rates in human liver microsomes. Format: functional. The method, boiled down:
as §1

For series [10], the species on record is Mus musculus. The series can be described thus: Inhibition of Leukotriene formation in mouse adoptive peritoneal anaphylaxis assay ex vivo. The conditions noted are these: Mus musculus. Format: functional.
Another series has as its system Canis familiaris. The series is described as follows: Compound was administered intravenously in dog to evaluate plasma clearance values. Format: ADME, organism-based, Canis lupus familiaris. To be noted: in vivo, iv. The method, boiled down:
(§2)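 IV infusion over 15 min via saphenous (monkey) or cephalic (dog) vein catheter, 1–1.4 mg/kg in 7.5% (w/v) aqueous (2-hydroxypropyl)-β-cyclodextrin; male cynomolgus monkeys and beagle dogs, N = 3. Chilled plasma analysed by HPLC. Noncompartmental parameters were estimated per animal and then averaged. CLp = dose/AUC, with AUC by linear/log-linear trapezoidal rule.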

Series [11] is described as follows: Compound was administered intravenously in monkey to evaluate plasma clearance values. To be noted: simiiformes, in vivo, iv. Type of series: ADME, organism-based. The method, boiled down:
as §2

Series [12] relates to Mus musculus. The series is described as follows: Compound was administered intravenously in mouse to evaluate half life; ID= Iinsufficient data to calculate parameter. Type of series: ADME, organism-based. The conditions noted are these: in vivo, iv. The gist of the method:
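Male CD-1 mice given 0.5 mg/kg IV by lateral tail vein over 5–10 s, in ethanol/propylene glycol 30:70 v/v; N = 3 per time point with terminal sampling under ether. Plasma HPLC, LOQ 0.05 μg/mL. Mean concentration per time point before noncompartmental analysis. Half-life from slope of log-concentration profile; CLp = dose/AUC.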

Broadly, the IC50 is the concentration at which inhibition is half-maximal. The term ED50 denotes the dose at which the effect has come halfway, by size or by number of responders. As a reminder, the Inhibition is the percentage by which the read-out fell short of the control. Take `NC(=O)N(O)C1CCCc2cc(OCc3ccccc3)ccc21` (stereo in doubt; 3a): in [1], 1800 nM corresponded to half-maximal inhibition (IC50). The ED50 in the series listed under Mus musculus [2] turned out to be 9.9 mg/kg. In the series filed under Mus musculus [3], this compound registered an Inhibition of 67%. The compound further returned a Max inhibition in the series with Mus musculus [4] of 61.
By inhibition in vivo is commonly meant the relative decrease from the control value, in per cent. Turning to `CC(c1cc2ccccc2s1)N(O)C(N)=O` (stereo not given) [ZILEUTON], the values for the Activity (in the series with Mus musculus [5]; in series [6]) were -10% and -78%, respectively. The ED50 in the series filed under Mus musculus [2] and in the series listed under Mus musculus [10] was 1 mg/kg each time. Further, the Rate of formation (nM (mg of protein)-1) is 0.7 in the series listed under Mus musculus [7] and 6.8 in the series filed under Homo sapiens. In the series with Mus musculus [8], the Max inhibition is listed as 70. The compound also yielded an inhibition in vivo at 2 mg/kg in the series on Mus musculus [9] of 40%.
In the case of `NC(=O)N(O)C1COc2cc(OCc3ccccc3)ccc21` (single isomer, unassigned; (-)), the Clp with Canis familiaris came out at 10.9 mL/min; in series [11] it was 10.3 mL/min. Also, in the series on Mus musculus [12], the T1/2 result is “Insufficient data”.
